# Measurements from ChEMBL document CHEMBL2176984, “Target Selectivity of FimH Antagonists” (J Med Chem, 2012).
# Activity calls are given as the source filed them. The rule behind the calls is not given here.
# Legend:
# [1] = target: T1, Macrophage mannose receptor 1 (Homo sapiens, UniProt P22897); experiment: Displacement of biotinylated-TM PAA from human MMR after 3 hrs by colorimetry
# T1 sequence (P22897 whole entry): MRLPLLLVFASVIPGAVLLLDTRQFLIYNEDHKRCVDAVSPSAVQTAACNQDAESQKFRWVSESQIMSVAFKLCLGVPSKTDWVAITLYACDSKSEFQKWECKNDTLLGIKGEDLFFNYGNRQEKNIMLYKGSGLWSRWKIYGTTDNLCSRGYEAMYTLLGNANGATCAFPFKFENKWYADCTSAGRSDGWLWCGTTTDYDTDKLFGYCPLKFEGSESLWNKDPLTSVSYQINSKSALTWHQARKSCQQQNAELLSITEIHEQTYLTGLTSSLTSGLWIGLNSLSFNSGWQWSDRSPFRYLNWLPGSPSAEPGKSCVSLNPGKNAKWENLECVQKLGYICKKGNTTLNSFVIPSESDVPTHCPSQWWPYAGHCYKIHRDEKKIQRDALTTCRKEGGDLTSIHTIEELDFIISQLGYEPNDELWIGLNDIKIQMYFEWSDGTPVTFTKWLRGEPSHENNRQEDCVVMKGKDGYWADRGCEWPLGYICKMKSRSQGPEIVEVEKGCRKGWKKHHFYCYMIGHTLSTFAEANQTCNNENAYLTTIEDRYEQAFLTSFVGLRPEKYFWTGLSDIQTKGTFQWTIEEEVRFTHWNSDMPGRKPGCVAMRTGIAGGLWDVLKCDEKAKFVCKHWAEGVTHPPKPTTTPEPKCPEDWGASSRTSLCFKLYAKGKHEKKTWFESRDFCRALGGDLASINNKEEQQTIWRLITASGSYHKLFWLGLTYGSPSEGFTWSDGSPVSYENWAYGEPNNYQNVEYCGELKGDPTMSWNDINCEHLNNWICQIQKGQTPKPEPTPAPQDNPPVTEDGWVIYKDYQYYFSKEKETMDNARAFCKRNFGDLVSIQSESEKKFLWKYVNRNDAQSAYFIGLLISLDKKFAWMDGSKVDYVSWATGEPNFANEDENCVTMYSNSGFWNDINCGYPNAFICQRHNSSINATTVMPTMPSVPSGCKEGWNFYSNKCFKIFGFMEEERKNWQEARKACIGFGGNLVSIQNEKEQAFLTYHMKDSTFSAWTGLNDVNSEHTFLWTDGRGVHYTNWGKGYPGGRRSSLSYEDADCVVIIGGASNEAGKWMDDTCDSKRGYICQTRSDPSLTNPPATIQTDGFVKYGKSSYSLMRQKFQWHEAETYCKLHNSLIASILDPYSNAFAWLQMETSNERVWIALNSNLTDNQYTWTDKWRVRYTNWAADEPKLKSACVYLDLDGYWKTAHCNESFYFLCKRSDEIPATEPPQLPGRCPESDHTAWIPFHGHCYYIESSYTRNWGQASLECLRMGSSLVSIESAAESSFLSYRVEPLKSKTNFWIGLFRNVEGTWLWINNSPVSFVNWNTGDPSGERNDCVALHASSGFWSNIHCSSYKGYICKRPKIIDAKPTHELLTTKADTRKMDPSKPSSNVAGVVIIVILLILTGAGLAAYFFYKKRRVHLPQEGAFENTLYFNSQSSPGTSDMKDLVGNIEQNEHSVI
# [2] = target: T2, C-type lectin domain family 4 member C (Homo sapiens) (UniProt Q8WTT0); experiment: Displacement of biotinylated-TM PAA from human DLEC at 1 mM after 3 hrs by colorimetry
# T2 sequence (whole entry): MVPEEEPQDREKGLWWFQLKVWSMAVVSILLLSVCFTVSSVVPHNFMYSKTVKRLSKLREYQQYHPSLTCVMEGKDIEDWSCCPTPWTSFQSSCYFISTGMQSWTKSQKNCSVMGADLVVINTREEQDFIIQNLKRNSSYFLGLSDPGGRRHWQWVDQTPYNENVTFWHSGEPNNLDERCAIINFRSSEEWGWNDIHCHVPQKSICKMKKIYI
# Summary of the method: (§1)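 Proteins were coated overnight at 4 °C in 20 mM HEPES pH 7.4, 150 mM NaCl and 10 mM CaCl2, then blocked with 3% BSA for 2 h at 4 °C. FimH was a CRD-thrombin-6His construct expressed in E. coli HM125; DC-SIGN and DC-SIGNR were CRD-Fc chimeras made in stably transfected CHO-K1. Compound at 1 mM final was co-added with streptavidin-HRP-coupled TM-PAA, incubated 3 h at 25 °C and 350 rpm, then read by ABTS OD 415 nm. No-antagonist signal was set to 100% and no-polymer background to 0%.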
# [3] = target: T3, C-type lectin domain family 6 member A (Homo sapiens) (UniProt Q6EIG7); experiment: Displacement of biotinylated-TM PAA from human Dectin-2 at 1 mM after 3 hrs by colorimetry; summary of the method: as §1
# T3 sequence (whole entry): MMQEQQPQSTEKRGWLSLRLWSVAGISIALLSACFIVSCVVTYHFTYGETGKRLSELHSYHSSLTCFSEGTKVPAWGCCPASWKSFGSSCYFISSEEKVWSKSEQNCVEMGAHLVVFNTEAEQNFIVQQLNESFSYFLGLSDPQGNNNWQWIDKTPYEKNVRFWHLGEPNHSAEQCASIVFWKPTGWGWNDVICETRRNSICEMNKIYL
# [4] = target: T4, C-type lectin domain family 4 member K (Homo sapiens, UniProt Q9UJ71); experiment: Displacement of biotinylated-TM PAA from human langerin at 1 mM after 3 hrs by colorimetry; summary of the method: as §1
# [5] = target: T5, Pulmonary surfactant-associated protein D (Homo sapiens) (UniProt P35247); experiment: Displacement of biotinylated-TM PAA from human SP-D at 1 mM after 3 hrs by colorimetry; summary of the method: as §1
# T5 sequence (whole entry): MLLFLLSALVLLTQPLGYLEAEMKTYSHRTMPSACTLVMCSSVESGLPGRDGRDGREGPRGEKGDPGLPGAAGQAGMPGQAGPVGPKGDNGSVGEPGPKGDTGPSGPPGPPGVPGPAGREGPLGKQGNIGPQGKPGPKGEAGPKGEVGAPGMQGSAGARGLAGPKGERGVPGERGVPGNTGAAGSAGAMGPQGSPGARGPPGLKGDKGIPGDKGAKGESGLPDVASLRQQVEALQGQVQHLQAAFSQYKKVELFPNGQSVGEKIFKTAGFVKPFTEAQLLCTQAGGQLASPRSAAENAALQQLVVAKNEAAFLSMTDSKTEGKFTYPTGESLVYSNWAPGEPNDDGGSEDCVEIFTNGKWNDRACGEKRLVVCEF
# [6] = target: T6, Macrophage mannose receptor 1 (Homo sapiens) (UniProt P22897); experiment: Displacement of biotinylated-TM PAA from human MMR at 1 mM after 3 hrs by colorimetry; summary of the method: as §1
# T6 sequence (whole entry): T1 sequence (P22897 whole entry)
# [7] = target: T7, C-type lectin domain family 4 member M (Homo sapiens) (UniProt Q9H2X3); experiment: Displacement of biotinylated-TM PAA from human DC-SIGNR at 1 mM after 3 hrs by colorimetry; summary of the method: as §1
# T7 sequence (whole entry): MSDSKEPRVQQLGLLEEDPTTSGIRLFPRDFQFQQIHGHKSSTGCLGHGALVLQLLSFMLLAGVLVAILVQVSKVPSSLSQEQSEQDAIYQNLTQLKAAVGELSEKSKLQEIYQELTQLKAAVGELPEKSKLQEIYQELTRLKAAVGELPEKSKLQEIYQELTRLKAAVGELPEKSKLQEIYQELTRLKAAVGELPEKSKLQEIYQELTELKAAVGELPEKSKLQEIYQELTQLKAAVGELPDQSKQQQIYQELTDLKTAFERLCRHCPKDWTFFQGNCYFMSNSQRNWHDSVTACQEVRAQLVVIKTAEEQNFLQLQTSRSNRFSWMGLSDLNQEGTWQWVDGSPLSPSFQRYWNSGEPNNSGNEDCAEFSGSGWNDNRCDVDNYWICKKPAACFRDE
# [8] = target: T8, CD209 antigen (Homo sapiens) (UniProt Q9NNX6); experiment: Displacement of biotinylated-TM PAA from human DC-SIGN at 1 mM after 3 hrs by colorimetry; summary of the method: as §1
# T8 sequence (whole entry): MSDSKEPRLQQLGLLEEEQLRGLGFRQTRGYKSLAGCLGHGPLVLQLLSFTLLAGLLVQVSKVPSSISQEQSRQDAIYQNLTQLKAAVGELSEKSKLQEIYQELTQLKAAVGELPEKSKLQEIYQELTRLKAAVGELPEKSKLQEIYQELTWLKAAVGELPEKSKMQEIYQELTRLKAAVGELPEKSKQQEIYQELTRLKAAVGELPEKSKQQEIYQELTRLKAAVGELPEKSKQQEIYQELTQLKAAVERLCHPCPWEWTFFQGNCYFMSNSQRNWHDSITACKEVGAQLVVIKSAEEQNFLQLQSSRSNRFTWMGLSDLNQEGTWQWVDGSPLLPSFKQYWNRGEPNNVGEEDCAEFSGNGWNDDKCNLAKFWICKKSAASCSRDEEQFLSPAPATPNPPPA
# [9] = target: Mannose-binding protein C (Homo sapiens) (UniProt P11226); experiment: Displacement of biotinylated-TM PAA from human MBP at 1 mM after 3 hrs by colorimetry; summary of the method: as §1
# [10] = Displacement of biotinylated-TM PAA from Escherichia coli FimH expressed in Escherichia coli HM125 after 3 hrs by colorimetry
# Escherichia coli [11] = experiment: Displacement of biotinylated-TM PAA from Escherichia coli FimH expressed in Escherichia coli HM125 at 1 mM after 3 hrs by colorimetry; summary of the method: as §1
# [12] = Cmax in mouse; type: ADME, organism-based; conditions: in vivo
# [13] = target: T9, C-type lectin domain family 4 member C (Homo sapiens, UniProt Q8WTT0); experiment: Displacement of biotinylated-TM PAA from human DLEC after 3 hrs by colorimetry
# T9 sequence (Q8WTT0 whole entry): T2 sequence (whole entry)
# [14] = target: T4, C-type lectin domain family 4 member K; experiment: Displacement of biotinylated-TM PAA from human langerin after 3 hrs by colorimetry
# [15] = target: T2, C-type lectin domain family 4 member C (Homo sapiens); experiment: Displacement of biotinylated-TM PAA from human DLEC at 50 mM after 3 hrs by colorimetry
# Summary of the method: (§2)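 α-D-mannose served as the positive control at 50 mM final, mixed with streptavidin-HRP-TM-PAA and applied to lectin-coated wells. Wells were coated overnight at 4 °C in HEPES/NaCl/10 mM CaCl2 at pH 7.4 and blocked with BSA. Incubation was 3 h at 25 °C, followed by four washes and ABTS development for 4 min, stopped with oxalic acid, OD 415 nm. Binding is expressed as % of the antagonist-free signal after subtracting the polymer-free background.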
# [16] = target: T3, C-type lectin domain family 6 member A (Homo sapiens); experiment: Displacement of biotinylated-TM PAA from human Dectin-2 at 50 mM after 3 hrs by colorimetry; summary of the method: as §2
# [17] = target: T4, C-type lectin domain family 4 member K; experiment: Displacement of biotinylated-TM PAA from human langerin at 50 mM after 3 hrs by colorimetry; summary of the method: as §2
# [18] = target: T5, Pulmonary surfactant-associated protein D (Homo sapiens); experiment: Displacement of biotinylated-TM PAA from human SP-D at 50 mM after 3 hrs by colorimetry; summary of the method: as §2
# [19] = target: T6, Macrophage mannose receptor 1 (Homo sapiens); experiment: Displacement of biotinylated-TM PAA from human MMR at 50 mM after 3 hrs by colorimetry; summary of the method: as §2
# [20] = target: T7, C-type lectin domain family 4 member M (Homo sapiens); experiment: Displacement of biotinylated-TM PAA from human DC-SIGNR at 50 mM after 3 hrs by colorimetry; summary of the method: as §2
# [21] = target: T8, CD209 antigen (Homo sapiens); experiment: Displacement of biotinylated-TM PAA from human DC-SIGN at 50 mM after 3 hrs by colorimetry; summary of the method: as §2
# [22] = target: Mannose-binding protein C (Homo sapiens) (UniProt P11226); experiment: Displacement of biotinylated-TM PAA from human MBP at 50 mM after 3 hrs by colorimetry; summary of the method: as §2
# Escherichia coli [23] = experiment: Displacement of biotinylated-TM PAA from Escherichia coli FimH expressed in Escherichia coli HM125 at 50 mM after 3 hrs by colorimetry; summary of the method: as §2
# Mannose-binding protein C (Homo sapiens), sequence (P11226 whole entry): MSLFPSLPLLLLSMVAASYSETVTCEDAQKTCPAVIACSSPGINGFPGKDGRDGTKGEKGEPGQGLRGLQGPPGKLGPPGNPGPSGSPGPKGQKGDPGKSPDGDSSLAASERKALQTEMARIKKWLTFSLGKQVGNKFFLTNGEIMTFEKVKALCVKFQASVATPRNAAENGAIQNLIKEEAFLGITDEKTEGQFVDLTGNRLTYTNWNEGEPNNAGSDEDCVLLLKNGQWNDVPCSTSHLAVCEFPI
# T4 sequence (Q9UJ71 whole entry, the tested form may be a part): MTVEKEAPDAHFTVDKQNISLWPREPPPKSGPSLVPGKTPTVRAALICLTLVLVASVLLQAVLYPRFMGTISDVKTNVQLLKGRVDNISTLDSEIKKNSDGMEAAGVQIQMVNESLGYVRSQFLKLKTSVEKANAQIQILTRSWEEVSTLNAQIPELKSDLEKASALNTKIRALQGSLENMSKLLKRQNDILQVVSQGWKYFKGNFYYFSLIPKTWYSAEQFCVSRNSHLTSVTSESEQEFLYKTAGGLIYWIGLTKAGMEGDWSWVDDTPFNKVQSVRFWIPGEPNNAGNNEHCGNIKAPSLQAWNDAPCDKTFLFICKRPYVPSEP
SMILES,IC50 [1] [µM],inhibition [2],inhibition [3],inhibition [4],inhibition [5],inhibition [6],inhibition [7],inhibition [8],inhibition [9],IC50 [10] [µM],inhibition (Escherichia coli [11]),Cmax [12] [µM],also measured
O=C(O)c1ccc(-c2ccc(O[C@H]3O[C@H](CO)[C@@H](O)[C@H](O)[C@@H]3O)cc2)cc1,,50%,inactive,inactive,inactive,inactive,inactive,inactive,inactive,0.017,Active,80,IC50 [13]: 1000 µM
CCCCCCCO[C@H]1O[C@H](CO)[C@@H](O)[C@H](O)[C@@H]1O,,inactive,inactive,inactive,inactive,inactive,inactive,inactive,inactive,0.065,Active,144,
OC[C@H]1OC(O)[C@@H](O)[C@@H](O)[C@@H]1O (stereo not given in full),,,,,,,,,,,,,inhibition [15]: > 90%; inhibition [16]: > 90%; inhibition [17]: > 90%; inhibition [18]: > 90%; inhibition [19]: > 90%; inhibition [20]: > 90%; inhibition [21]: > 90%; inhibition [22]: > 90%; inhibition (Escherichia coli [23]): > 90%

# Second part, led by results:
IC50 [1] [µM],inhibition [2],inhibition [3],inhibition [4],inhibition [5],inhibition [6],inhibition [7],inhibition [8],inhibition [9],IC50 [10] [µM],inhibition (Escherichia coli [11]),Cmax [12] [µM],SMILES,also measured
1000,inactive,inactive,inactive,inactive,58%,inactive,inactive,inactive,0.02,Active,,O=C(O)c1ccc2c(ccn2-c2ccc(O[C@H]3O[C@H](CO)[C@@H](O)[C@H](O)[C@@H]3O)c(Cl)c2)c1,
,inactive,inactive,inactive,inactive,inactive,inactive,inactive,inactive,0.031,Active,,CN1CCN(c2c(Nc3ccc(O[C@H]4O[C@H](CO)[C@@H](O)[C@H](O)[C@@H]4O)c(Cl)c3)c(=O)c2=O)CC1,
1000,inactive,inactive,63%,inactive,54%,inactive,inactive,inactive,,Active,97,O=C(O)c1ccc(-c2ccc(O[C@H]3O[C@H](CO)[C@@H](O)[C@H](O)[C@@H]3O)c(Cl)c2)cc1,IC50 [14]: 1000 µM
